Laboratory results from ChEMBL document CHEMBL5303300, “EUbOPEN Chemogenomics Library - Multiplex” (2023).
Values joined by “and” are separate entries in the source; they are usually repeats but may differ in a detail not shown here. Equal values may be shown once.

System: HEK-293T
Assay: Multiplex assay against HEK293T
Format: toxicity, cell-based
Conditions: human, number of replicates 2
How it was run: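 At seeding, live cells were stained with Hoechst33342, BioTracker Green Microtubule Cytoskeleton Dye, MitoTracker Red and Annexin V Alexa Fluor 680. After compound addition they were imaged on a CQ1 microscope at 37°C and 5% CO2, and CellPathfinder machine-learning gating sorted them into Hoechst high-intensity objects or normal cells, with normal cells further split into healthy, pyknosed or fragmented nuclei and pyknosed cells into mitotic or apoptotic. Tubulin, mitochondrial-mass and membrane-permeability phenotypes are given as per cents of cells with healthy nuclei.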

[1] = 12 h, 1 µM, compound concentration 1 uM
[2] = 12 h, 10 µM, compound concentration 10 uM
[3] = 24 h, 1 µM, compound concentration 1 uM
[4] = 24 h, 10 µM, compound concentration 10 uM
[5] = 48 h, 1 µM, compound concentration 1 uM
[6] = 48 h, 10 µM, compound concentration 10 uM

COc1ccc(-c2cc3c(C)nc(N)nc3n([C@H]3CC[C@H](OCCO)CC3)c2=O)cn1 [PF-04691502]
Population Apoptotic (%) [1]: 74% and 67%
Population Fragmented Nuclei (%) [1]: 3% and 2%
Population Healthy Nuclei (%) [1]: 86% and 87%
Population Hoechst High Intensity Objects (%) [1]: 12% and 13%
Population Membrane Permeable-Phenotype (%) [1]: 0% and 2%
Population Mitochondria Different-Phenotype (%) [1]: 36% and 56%
Population Mitotic Cells (%) [1]: 25% and 32%
Population Normal (%) [1]: 87% and 86%
Population Pyknosed Nuclei (%) [1]: 10%
Population Tubulin-Different-Phenotype (%) [1]: 60% and 67%
Total Cell Count [1]: 425 and 310
Population Apoptotic (%) [2]: 73% and 71%
Population Fragmented Nuclei (%) [2]: 7% and 3%
Population Healthy Nuclei (%) [2]: 69% and 75%
Population Hoechst High Intensity Objects (%) [2]: 24% and 19%
Population Membrane Permeable-Phenotype (%) [2]: 1% and 5%
Population Mitochondria Different-Phenotype (%) [2]: 80% and 72%
Population Mitotic Cells (%) [2]: 26% and 28%
Population Normal (%) [2]: 75% and 80%
Population Pyknosed Nuclei (%) [2]: 23% and 21%
Population Tubulin-Different-Phenotype (%) [2]: 77% and 78%
Total Cell Count [2]: 170 and 187
Population Apoptotic (%) [3]: 71% and 78%
Population Fragmented Nuclei (%) [3]: 7%
Population Healthy Nuclei (%) [3]: 76% and 81%
Population Hoechst High Intensity Objects (%) [3]: 24% and 20%
Population Membrane Permeable-Phenotype (%) [3]: 1%
Population Mitochondria Different-Phenotype (%) [3]: 40% and 55%
Population Mitotic Cells (%) [3]: 28% and 21%
Population Normal (%) [3]: 75% and 79%
Population Pyknosed Nuclei (%) [3]: 16% and 10%
Population Tubulin-Different-Phenotype (%) [3]: 64% and 68%
Total Cell Count [3]: 314 and 266
Population Apoptotic (%) [4]: 66% and 60%
Population Fragmented Nuclei (%) [4]: 9% and 7%
Population Healthy Nuclei (%) [4]: 70% and 77%
Population Hoechst High Intensity Objects (%) [4]: 26% and 30%
Population Membrane Permeable-Phenotype (%) [4]: 2% and 0%
Population Mitochondria Different-Phenotype (%) [4]: 72% and 61%
Population Mitotic Cells (%) [4]: 33% and 40%
Population Normal (%) [4]: 73% and 69%
Population Pyknosed Nuclei (%) [4]: 20% and 14%
Population Tubulin-Different-Phenotype (%) [4]: 79% and 69%
Total Cell Count [4]: 163 and 192
Population Apoptotic (%) [5]: 70% and 77%
Population Fragmented Nuclei (%) [5]: 9% and 10%
Population Healthy Nuclei (%) [5]: 69% and 65%
Population Hoechst High Intensity Objects (%) [5]: 28% and 27%
Population Membrane Permeable-Phenotype (%) [5]: 0% and 1%
Population Mitochondria Different-Phenotype (%) [5]: 42% and 44%
Population Mitotic Cells (%) [5]: 29% and 22%
Population Normal (%) [5]: 71% and 72%
Population Pyknosed Nuclei (%) [5]: 20% and 24%
Population Tubulin-Different-Phenotype (%) [5]: 69% and 75%
Total Cell Count [5]: 275 and 280
Population Apoptotic (%) [6]: 70% and 64%
Population Fragmented Nuclei (%) [6]: 14% and 18%
Population Healthy Nuclei (%) [6]: 74%
Population Hoechst High Intensity Objects (%) [6]: 31% and 28%
Population Membrane Permeable-Phenotype (%) [6]: 0% and 1%
Population Mitochondria Different-Phenotype (%) [6]: 40% and 27%
Population Mitotic Cells (%) [6]: 30% and 35%
Population Normal (%) [6]: 68% and 71%
Population Pyknosed Nuclei (%) [6]: 10% and 6%
Population Tubulin-Different-Phenotype (%) [6]: 61% and 50%
Total Cell Count [6]: 273 and 293

C=CC(=O)Nc1ccc2[nH]c(=O)n(C3CCN(Cc4ccc(-c5ccc6c(c5)NC(=O)CO6)cc4)CC3)c2c1 [RL2578]
Population Apoptotic (%) [1]: 38% and 52%
Population Fragmented Nuclei (%) [1]: 3%
Population Healthy Nuclei (%) [1]: 85%
Population Hoechst High Intensity Objects (%) [1]: 8% and 6%
Population Membrane Permeable-Phenotype (%) [1]: 4% and 5%
Population Mitochondria Different-Phenotype (%) [1]: 17%
Population Mitotic Cells (%) [1]: 61% and 47%
Population Normal (%) [1]: 91% and 93%
Population Pyknosed Nuclei (%) [1]: 10% and 11%
Population Tubulin-Different-Phenotype (%) [1]: 66% and 57%
Total Cell Count [1]: 749 and 364
Population Apoptotic (%) [2]: 39% and 60%
Population Fragmented Nuclei (%) [2]: 2% and 1%
Population Healthy Nuclei (%) [2]: 92% and 89%
Population Hoechst High Intensity Objects (%) [2]: 6% and 10%
Population Membrane Permeable-Phenotype (%) [2]: 10% and 6%
Population Mitochondria Different-Phenotype (%) [2]: 39%
Population Mitotic Cells (%) [2]: 60% and 40%
Population Normal (%) [2]: 93% and 89%
Population Pyknosed Nuclei (%) [2]: 4% and 8%
Population Tubulin-Different-Phenotype (%) [2]: 97% and 96%
Total Cell Count [2]: 579 and 597
Population Apoptotic (%) [3]: 44% and 59%
Population Fragmented Nuclei (%) [3]: 6% and 4%
Population Healthy Nuclei (%) [3]: 86% and 88%
Population Hoechst High Intensity Objects (%) [3]: 4%
Population Membrane Permeable-Phenotype (%) [3]: 4% and 3%
Population Mitochondria Different-Phenotype (%) [3]: 7% and 9%
Population Mitotic Cells (%) [3]: 56% and 40%
Population Normal (%) [3]: 95%
Population Pyknosed Nuclei (%) [3]: 6% and 7%
Population Tubulin-Different-Phenotype (%) [3]: 42% and 38%
Total Cell Count [3]: 1138 and 534
Population Apoptotic (%) [4]: 53% and 81%
Population Fragmented Nuclei (%) [4]: 3% and 4%
Population Healthy Nuclei (%) [4]: 93% and 90%
Population Hoechst High Intensity Objects (%) [4]: 8% and 9%
Population Membrane Permeable-Phenotype (%) [4]: 5% and 2%
Population Mitochondria Different-Phenotype (%) [4]: 35% and 46%
Population Mitotic Cells (%) [4]: 46% and 18%
Population Normal (%) [4]: 91% and 90%
Population Pyknosed Nuclei (%) [4]: 2% and 4%
Population Tubulin-Different-Phenotype (%) [4]: 90% and 94%
Total Cell Count [4]: 626 and 621
Population Apoptotic (%) [5]: 16% and 19%
Population Fragmented Nuclei (%) [5]: 15% and 13%
Population Healthy Nuclei (%) [5]: 81% and 82%
Population Hoechst High Intensity Objects (%) [5]: 8% and 7%
Population Membrane Permeable-Phenotype (%) [5]: 6% and 4%
Population Mitochondria Different-Phenotype (%) [5]: 0% and 2%
Population Mitotic Cells (%) [5]: 83% and 80%
Population Normal (%) [5]: 91% and 92%
Population Pyknosed Nuclei (%) [5]: 2% and 3%
Population Tubulin-Different-Phenotype (%) [5]: 18% and 21%
Total Cell Count [5]: 2736 and 1194
Population Apoptotic (%) [6]: 32% and 60%
Population Fragmented Nuclei (%) [6]: 11% and 7%
Population Healthy Nuclei (%) [6]: 84% and 86%
Population Hoechst High Intensity Objects (%) [6]: 13%
Population Membrane Permeable-Phenotype (%) [6]: 3% and 1%
Population Mitochondria Different-Phenotype (%) [6]: 15% and 25%
Population Mitotic Cells (%) [6]: 67% and 40%
Population Normal (%) [6]: 86%
Population Pyknosed Nuclei (%) [6]: 4% and 6%
Population Tubulin-Different-Phenotype (%) [6]: 71% and 82%
Total Cell Count [6]: 795 and 718
